In ChEMBL document CHEMBL1782034, “Design, synthesis and biological evaluation of novel substituted benzoylguanidine derivatives as potent Na+/H+ exchanger inhibitors” (Bioorg Med Chem Lett, 2009):
Calls of active or inactive are those of the source.

Key:
Rattus norvegicus [1] = experiment: Cardioprotective activity against ischemia-reperfusion injury in Sprague-Dawley rat assessed as decrease in myocardial infarct size at 1 mg/kg, iv; format: functional, organism-based; set-up: dose 1 mg/kg; conditions: Myocardium
Procedure, shortened: (§1)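 In vivo rat model: coronary artery ligated 45 min, then the ligature is loosened for 90 min of reperfusion. Compound is given as an iv bolus 5 min before reperfusion at 1, 0.5 or 0.25 mg/kg. Infarct size is expressed as a percentage of left ventricle area (IS/LV%). n = 8; compared against sham and model groups.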

Rattus norvegicus [2] = experiment: Cardioprotective activity against ischemia-reperfusion injury in Sprague-Dawley rat assessed as decrease in creatine kinase release at 1 mg/kg, iv; format: functional, organism-based; set-up: dose 1 mg/kg
Procedure, shortened: (§2)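 Rats undergo 45 min coronary artery occlusion followed by 90 min reperfusion. Compound is given iv 5 min before reperfusion at 1, 0.5 or 0.25 mg/kg. Prepared serum is assayed for CK, LDH and SOD activities and MDA content as injury indicators, versus sham and model groups.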

Rattus norvegicus [3] = experiment: Cardioprotective activity against ischemia-reperfusion injury in Sprague-Dawley rat assessed as decrease in LDH release at 1 mg/kg, iv; format: functional, organism-based; set-up: dose 1 mg/kg; procedure, shortened: as §2
Rattus norvegicus [4] = experiment: Cardioprotective activity against ischemia-reperfusion injury in Sprague-Dawley rat assessed as decrease in malondialdehyde at 1 mg/kg, iv; format: functional, organism-based; set-up: dose 1 mg/kg; procedure, shortened: as §2
Rattus norvegicus [5] = experiment: Cardioprotective activity against ischemia-reperfusion injury in Sprague-Dawley rat assessed as increase in SOD activity in serum at 1 mg/kg, iv; format: functional, organism-based; set-up: dose 1 mg/kg; procedure, shortened: as §2
Rattus norvegicus [6] = organism: Rattus norvegicus; experiment: Cardioprotective activity against Langendorff perfused Sprague-Dawley rat heart assessed as increase in myocardial energy metabolism at 10 uM; format: functional, organism-based
Procedure, shortened: (§3)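 Isolated rat hearts: 20 min equilibration, then 30 min low-rate perfusion (0.5 ml/min), then 30 min reperfusion. Drug is added to the perfusate during the low-rate period only. After reperfusion, the heart tissue homogenate is assayed for Na+-K+ ATPase activity, lactate (LD) content and ATP content. n = 10; compared against sham and model groups.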

Rattus norvegicus [7] = organism: Rattus norvegicus; experiment: Cardioprotective activity against Langendorff perfused Sprague-Dawley rat heart assessed as increase in relaxing coronary artery at 10 uM; format: functional, organism-based
Procedure, shortened: (§4)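 Isolated hearts are equilibrated 20 min, perfused at a low rate (0.5 ml/min) for 30 min with compound in the perfusate, then reperfused 30 min. Coronary flow at the start and at the end of reperfusion is expressed as a ratio to the end-of-equilibration value. n = 10.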

Rattus norvegicus [8] = experiment: Cardioprotective activity against ischemia-reperfusion injury in iv dosed Sprague-Dawley rat assessed as decrease in malondialdehyde; format: functional, organism-based; procedure, shortened: as §2
Rattus norvegicus [9] = experiment: Cardioprotective activity against ischemia-reperfusion injury in iv dosed Sprague-Dawley rat assessed as increase in SOD activity in serum; format: functional, organism-based; procedure, shortened: as §2
Rattus norvegicus [10] = organism: Rattus norvegicus; experiment: Cardioprotective activity against Langendorff perfused Sprague-Dawley rat heart assessed as increase in coronary flow at 2 to 50 uM; format: functional, organism-based; procedure, shortened: as §4
Rattus norvegicus [11] = organism: Rattus norvegicus; experiment: Cardioprotective activity against Langendorff perfused Sprague-Dawley rat heart assessed as increase in ATP content in homogenates at 2 to 50 uM; format: functional; procedure, shortened: as §3
Rattus norvegicus [12] = organism: Rattus norvegicus; experiment: Cardioprotective activity against Langendorff perfused Sprague-Dawley rat heart assessed as increase in […]-K+ ATPase activity in homogenates at 2 to 50 uM; format: functional; procedure, shortened: as §3
Rattus norvegicus [13] = organism: Rattus norvegicus; experiment: Cardioprotective activity against Langendorff perfused Sprague-Dawley rat heart assessed as decrease in lactic acid content in homogenates at 2 to 50 uM; format: functional; procedure, shortened: as §3
Rattus norvegicus [14] = organism: Rattus norvegicus; experiment: Cardioprotective activity against Langendorff perfused Sprague-Dawley rat heart assessed as increase in myocardial energy metabolism; format: functional, organism-based; procedure, shortened: as §3
Rattus norvegicus [15] = organism: Rattus norvegicus; experiment: Cardioprotective activity against Langendorff perfused Sprague-Dawley rat heart assessed as increase in relaxing coronary artery at 50 uM; format: functional, organism-based; procedure, shortened: as §4
Rattus norvegicus [16] = experiment: Cardioprotective activity against ischemia-reperfusion injury in iv dosed Sprague-Dawley rat assessed as decrease in myocardial infarct size; format: functional, organism-based; conditions: Myocardium; procedure, shortened: as §1
Rattus norvegicus [17] = experiment: Cardioprotective activity against ischemia-reperfusion injury in iv dosed Sprague-Dawley rat assessed as decrease in creatine kinase release; format: functional, organism-based; procedure, shortened: as §2
Rattus norvegicus [18] = experiment: Cardioprotective activity against ischemia-reperfusion injury in iv dosed Sprague-Dawley rat assessed as decrease in LDH release; format: functional, organism-based; procedure, shortened: as §2

Measured: Activity

CC(C)c1ccc(C(=O)N=C(N)N)cc1S(C)(=O)=O
active: Rattus norvegicus [1] | Rattus norvegicus [2] | Rattus norvegicus [3] | Rattus norvegicus [4] | Rattus norvegicus [5] | Rattus norvegicus [6] | Rattus norvegicus [7]

COc1ccc(CN2CCN(Cc3ccc(C(=O)N=C(N)N)cc3[N+](=O)[O-])CC2)c(OC)c1OC
active: Rattus norvegicus [8] Dose-dependent effect | Rattus norvegicus [9] Dose-dependent effect | Rattus norvegicus [1] | Rattus norvegicus [2] | Rattus norvegicus [3] | Rattus norvegicus [4] | Rattus norvegicus [5] | Rattus norvegicus [10] | Rattus norvegicus [11] | Rattus norvegicus [12] | Rattus norvegicus [13] | Rattus norvegicus [14] Dose-dependent effect | Rattus norvegicus [7] | Rattus norvegicus [15] | Rattus norvegicus [16] Dose-dependent effect | Rattus norvegicus [17] Dose-dependent effect | Rattus norvegicus [18] Dose-dependent effect
